Source: ChEMBL document CHEMBL2321864, “Rapid discovery of a novel series of Abl kinase inhibitors by application of an integrated microfluidic synthesis and screening platform” (J Med Chem, 2013)
pIC50: −log10 of the molar value.

Legend:
[1] = target: T1, Tyrosine-protein kinase ABL2 (Homo sapiens, UniProt P42684); experiment: Inhibition of Abl2 kinase (unknown origin) using Tyr 6 peptide as substrate assessed as residual enzyme activity after every 10 secs measured for 10 mins
[2] = target: T2, Tyrosine-protein kinase ABL1 (Homo sapiens, UniProt P00519); experiment: Inhibition of wild type Abl1 kinase (unknown origin)
[3] = target: Tyrosine-protein kinase ABL1 (Homo sapiens, UniProt P00519, Q252H); experiment: Inhibition of Abl1 kinase Q252H mutant (unknown origin)
Method in brief: (§1)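 Biochemical inhibition assays run by a contract screening service as a panel: ABL1 mutants H396P, M351T, Q252H, T315I and Y253F, plus P38α/MAPK14.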

[4] = target: T2, Tyrosine-protein kinase ABL1; experiment: Inhibition of Abl1 kinase (unknown origin) using Tyr 6 peptide as substrate assessed as residual enzyme activity after every 10 secs measured for 10 mins
[5] = target: Tyrosine-protein kinase ABL1 (Homo sapiens, UniProt P00519, M351T); experiment: Inhibition of Abl1 kinase M351T mutant (unknown origin); method in brief: as §1
[6] = target: Tyrosine-protein kinase ABL1 (Homo sapiens, UniProt P00519, H396P); experiment: Inhibition of Abl1 kinase H396P mutant (unknown origin); method in brief: as §1
[7] = target: T1, Tyrosine-protein kinase ABL2; experiment: Inhibition of Abl2 kinase (unknown origin) using Tyr 6 peptide as substrate assessed as residual enzyme activity after every 10 secs measured for 10 mins by platform assay
[8] = target: Tyrosine-protein kinase ABL1 (Homo sapiens, UniProt P00519, Y253F); experiment: Inhibition of Abl1 kinase Y253F mutant (unknown origin); method in brief: as §1
[9] = target: Mitogen-activated protein kinase 14 (Homo sapiens, UniProt Q16539); experiment: Inhibition of P38alpha (unknown origin); method in brief: as §1
Mitogen-activated protein kinase 14, sequence (Q16539 whole entry): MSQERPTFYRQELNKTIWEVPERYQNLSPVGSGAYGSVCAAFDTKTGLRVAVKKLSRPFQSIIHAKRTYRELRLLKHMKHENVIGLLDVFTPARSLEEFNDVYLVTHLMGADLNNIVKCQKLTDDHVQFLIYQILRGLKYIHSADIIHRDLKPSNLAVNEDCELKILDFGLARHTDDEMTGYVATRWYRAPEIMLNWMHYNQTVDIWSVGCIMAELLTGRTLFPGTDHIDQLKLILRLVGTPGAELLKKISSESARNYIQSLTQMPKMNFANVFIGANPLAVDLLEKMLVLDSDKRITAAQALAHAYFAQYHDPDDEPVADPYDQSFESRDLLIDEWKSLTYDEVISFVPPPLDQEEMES

[10] = Apparent permeability of the compound by PAMPA assay; format: ADME
Method in brief: (§2)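 In vitro ADME run by a contract lab: human microsomal stability and parallel artificial membrane permeability assay (PAMPA).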

[11] = target: T2, Tyrosine-protein kinase ABL1; experiment: Inhibition of Abl1 kinase (unknown origin) using Tyr 6 peptide as substrate assessed as residual enzyme activity after every 10 secs measured for 10 mins by platform assay
[12] = target: Tyrosine-protein kinase ABL1 (Homo sapiens, UniProt P00519, T315I); experiment: Inhibition of Abl1 kinase T315I mutant (unknown origin); method in brief: as §1
[13] = Intrinsic clearance in human liver microsomes; format: ADME, Microsome; settings: read-out: CLH; method in brief: as §2

T1 sequence (P42684 whole entry): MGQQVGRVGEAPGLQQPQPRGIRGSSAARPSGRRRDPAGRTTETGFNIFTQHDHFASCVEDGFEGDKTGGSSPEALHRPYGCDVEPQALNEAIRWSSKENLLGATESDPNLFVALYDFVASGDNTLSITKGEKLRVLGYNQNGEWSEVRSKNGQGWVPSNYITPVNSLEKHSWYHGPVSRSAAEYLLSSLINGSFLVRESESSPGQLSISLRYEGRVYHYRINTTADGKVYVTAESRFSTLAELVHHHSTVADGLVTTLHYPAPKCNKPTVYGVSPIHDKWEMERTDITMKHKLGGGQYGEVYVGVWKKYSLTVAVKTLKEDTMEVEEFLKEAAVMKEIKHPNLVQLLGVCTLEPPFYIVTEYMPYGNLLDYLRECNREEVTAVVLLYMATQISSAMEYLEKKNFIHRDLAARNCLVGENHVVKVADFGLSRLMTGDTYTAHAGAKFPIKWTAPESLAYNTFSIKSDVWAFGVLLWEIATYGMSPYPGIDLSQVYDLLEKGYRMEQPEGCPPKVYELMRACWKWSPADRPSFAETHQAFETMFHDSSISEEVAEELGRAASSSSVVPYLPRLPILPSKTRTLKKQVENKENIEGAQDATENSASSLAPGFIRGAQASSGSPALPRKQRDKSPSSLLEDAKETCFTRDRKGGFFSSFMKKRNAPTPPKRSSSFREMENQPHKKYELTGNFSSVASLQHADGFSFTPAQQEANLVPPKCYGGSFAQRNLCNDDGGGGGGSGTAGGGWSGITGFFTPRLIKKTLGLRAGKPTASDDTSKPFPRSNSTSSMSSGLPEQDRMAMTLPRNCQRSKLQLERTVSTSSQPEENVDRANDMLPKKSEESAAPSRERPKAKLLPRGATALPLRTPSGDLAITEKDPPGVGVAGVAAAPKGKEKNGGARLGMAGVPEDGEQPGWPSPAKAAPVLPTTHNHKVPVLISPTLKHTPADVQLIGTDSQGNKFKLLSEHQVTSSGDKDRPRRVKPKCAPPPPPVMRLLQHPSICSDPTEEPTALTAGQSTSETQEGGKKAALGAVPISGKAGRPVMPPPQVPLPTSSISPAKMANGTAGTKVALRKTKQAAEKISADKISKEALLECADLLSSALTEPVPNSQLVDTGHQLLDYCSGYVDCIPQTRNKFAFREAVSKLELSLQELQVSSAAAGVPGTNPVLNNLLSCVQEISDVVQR

Row | Structure (SMILES) | pIC50 [1] | pIC50 [2] | pIC50 [3] | pIC50 [4] | pIC50 [5] | pIC50 [6] | pIC50 [7] | pIC50 [8] | pIC50 [9] | Papp [10] [×10⁻⁶ cm/s] | pIC50 [11] | pIC50 [12] | microsomal CLint [13] [µL/min/mg]
1 | CN1CCN(Cc2ccc(NC(=O)Nc3cc(C#Cc4cncc5nccn45)n(C)n3)cc2C(F)(F)F)CC1 | 7.82 | 8.80 | 8.80 | 7.92 | 9.05 | 9.15 | 7.96 | 9.05 | 7.46 | 0.1 | 8.70 | 8.72 | 76
2 | CN1CCN(Cc2ccc(NC(=O)Nc3cc(C#Cc4cnc5cccnn45)n(C)n3)cc2C(F)(F)F)CC1 | 8.22 | 9.00 | 9.15 | 7.92 | 9.40 | 9.70 | 7.33 | 9.40 | 7.62 | 2 | 7.57 | 9.40 | 29
3 | Cc1ccc(C(=O)Nc2ccc(CN3CCN(C)CC3)c(C(F)(F)F)c2)cc1C#Cc1cncc2nccn12 | 9.00 | 9.22 | 9.30 | 9.00 | 9.52 | 9.52 | 8.70 | 9.52 | 7.37 | 26 | 9.70 | 9.40 | 90
4 | CN1CCN(Cc2ccc(NC(=O)Nc3cc(C#Cc4cnc5cnccn45)n(C)n3)cc2C(F)(F)F)CC1 | 8.00 | 9.00 | 9.00 | 8.15 | 9.30 | 9.52 | 8.52 | 9.40 | 7.46 | 0.2 | 9.40 | 9.10 | 51
